GAA850 FXN act: activators of GAA850 frataxin (FXN) promoter; HEK293 lucGAA850 FXN promoter luciferase reporter, 24 h; percent of 10 µM SAHA response; activation, % at 6 µM; 360,000 tested, 0.56% active; AID 540364;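 active means activation above the average of all compounds screened plus 3 SD, cutoff fixed separately per campaign, cut at about 7.5% in these data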
MC4R barr agon: human MC4R agonism via beta-arrestin; AID 540308; 360,000 tested, 0.98% active; U2OS MC4R beta-arrestin complementation, luminescence; percent of melanotan II response, DMSO zero; P32245; activation, % at 8.9 µM;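 active means activation above a per-plate cutoff, the mean activation of sample wells on that plate plus 3 SD, cut at about 8% in these data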
Target sequence (P32245 whole entry, looked up): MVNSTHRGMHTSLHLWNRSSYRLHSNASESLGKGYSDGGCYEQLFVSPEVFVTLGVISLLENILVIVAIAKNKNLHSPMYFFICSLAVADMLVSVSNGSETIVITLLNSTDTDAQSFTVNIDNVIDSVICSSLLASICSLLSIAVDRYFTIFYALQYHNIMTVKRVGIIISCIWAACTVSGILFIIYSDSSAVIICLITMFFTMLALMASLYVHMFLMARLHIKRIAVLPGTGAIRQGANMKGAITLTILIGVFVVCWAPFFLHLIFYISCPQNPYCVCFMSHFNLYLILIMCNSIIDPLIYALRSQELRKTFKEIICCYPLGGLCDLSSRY
MC4R antag cAMP: antagonists of human melanocortin 4 receptor (MC4R) | 360,000 tested, 0.48% active | inhibition, % at 6.5 µM | MC4R-expressing cells, MTII-stimulated cAMP, LANCE TR-FRET;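 active means inhibition above its plate's cutoff, the mean of tested wells on that plate plus 3 SD, cut at about 29% in these data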
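Material – human MC4R-expressing U2OS cells · Repeats – no replicates · Detection – TR-FRET with Eu-cAMP and labeled anti-cAMP, 671 nm · Times – compound 30 min, challenge 1 h, detection 1 h · Compound – single nominal compound dose of 6.5 µM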
HTR2A ag: activates the mouse 5-HT2A serotonin receptor; activation, % at 7.6 µM; CHO-K1 mHTR2A beta-arrestin complementation, luminescence; percent of 30 µM serotonin response; 360,000 tested, 0.66% active;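 active means activation above a run cutoff, the mean activation of all tested compounds plus 3 SD, cut at about 14% in these data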
AHR activator: human AHR activation. P35869. AHR-responsive luciferase reporter cells, luminescence. activation, % at 5 µM. 320,000 tested, 2.5% active. AID 2796; in the data active means activation above about 47%
GAA30 FXN cntr: activates GAA30 frataxin promoter, counter-screen for GAA850 activators | shares compounds with GAA850 FXN act | HEK293 lucGAA30 FXN promoter luciferase, 24 h; DMSO = 0%, 5 µM ipriflavone = 100% | activation, % at 6 µM | 1,900 tested, 66% active | AID 588350;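 active means mean activation above the mean of solvent-only control wells plus 3 SD, cut at about 22% in these data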;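 further: counterscreen of GAA850 promoter hits where activity marks nonselective or luminescence artifacts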
FXN GAA850 conf: confirmation of GAA850 frataxin (FXN) promoter activators; HEK293 lucGAA850 FXN promoter luciferase reporter, 24 h; 100% = activation by SAHA; shares compounds with GAA850 FXN act; 1,900 tested, 86% active; AID 588351; activation, % at 6 µM;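 active means mean activation above a set limit taken from the primary screen, cut at about 8% in these data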
Large screens that a line does not name were inactive (follow-up assays come after a bar, where shown). Only some compounds are listed: those with a hit (about 4.7% of all), similar ones and a draw of the others.

OCCCNc1c2ccccc2nc2ccccc12	GAA850 FXN act 13 | GAA30 FXN cntr inactive | FXN GAA850 conf 119
CC[C@@]12C(=O)N(c3ccc(C)cc3)C(=O)N1[C@H](c1cccc(C)c1)[C@@H]1C(=O)N(Cc3ccccc3)C(=O)[C@@H]12	GAA850 FXN act 8.4 | GAA30 FXN cntr 23 | FXN GAA850 conf 12
CCOCCCNC(=O)c1cc2c(s1)-c1ccccc1SC2	none
NNC(=O)CNC(=O)Nc1n[nH]c(=S)s1	none (no result: GAA850 FXN act, MC4R barr agon, MC4R antag cAMP, AHR activator)
N/C(=N\N=C\c1cccc(O)c1)c1nonc1N	GAA850 FXN act 7.9 | GAA30 FXN cntr 128.3 | FXN GAA850 conf 20.6
O=P(c1ccccc1)(c1ccccc1)c1ccccc1C(Br)Br	none (no result: AHR activator)
O=c1cc(SCc2ccccc2)nc[nH]1	none (no result: AHR activator)
CN(C)C(=O)CNc1ccn2nc(-c3cccc(Cl)c3)cc2n1	none (no result: AHR activator)
COc1cc2c(cc1N)-c1ccc(N)cc1C2=O	GAA850 FXN act 9.4 (no result: AHR activator) | GAA30 FXN cntr 117.7 | FXN GAA850 conf 38.0
COc1ccc(-c2cc(C(=O)NC(C)C)no2)cc1	GAA850 FXN act 8.1 | GAA30 FXN cntr 106 | FXN GAA850 conf 32
O=C(c1ccc2c(c1)CCC2)N1CCN(Cc2ccccc2)CC1	none (no result: AHR activator)
Cc1cccc(C)c1NC(=O)C1C(c2ccc3c(c2)OCO3)=Nc2ccccc2N1C(=O)c1ccccn1 (stereo not drawn)	none (no result: GAA850 FXN act, MC4R barr agon, MC4R antag cAMP, AHR activator)
CC(=O)Nc1ccc2c(c1)Cc1cc(N3C(=O)C=CC3=O)ccc1-2	GAA850 FXN act 11.0 (no result: AHR activator) | GAA30 FXN cntr inactive | FXN GAA850 conf inactive
Cc1nc(NC(=O)c2oc3ccccc3c2C)sc1C(=O)N(C)C	GAA850 FXN act 7.8 | GAA30 FXN cntr 112.0 | FXN GAA850 conf 36.3
c1ccc2nc3c(nc2c1)c1ccccc1n3CCN1CCOCC1	GAA850 FXN act 12 | GAA30 FXN cntr 52 | FXN GAA850 conf 24
CC(C)(C)OC(=O)NCCc1nnc(SCc2ccccc2Cl)o1	none
O=c1c2ccc(F)cc2sn1-c1ccccc1	none (no result: AHR activator)
CCc1sc(C(=O)Nc2ccc3c(c2)OCCO3)cc1Br	GAA850 FXN act 8.0 | GAA30 FXN cntr 111 | FXN GAA850 conf 41
FC(F)Oc1ccc(C2N=C(c3ccccc3)NO2)cc1 (stereo not drawn)	GAA850 FXN act 7.9 | GAA30 FXN cntr 117.5 | FXN GAA850 conf 40.6
O=C1NC[C@H](CCCCN2C[C@H](Cc3ccccc3)N(CCc3ccc(O)cc3)C(=O)C2=O)N(CC2CCCCC2)C1=O	none (no result: GAA850 FXN act, MC4R barr agon, MC4R antag cAMP, AHR activator)
CC[C@@]12C(=O)N(c3ccc(C)cc3)C(=O)N1[C@H](c1ccc(Br)cc1)[C@@H]1C(=O)N(C(C)(C)C)C(=O)[C@@H]12	GAA850 FXN act 13.4 | GAA30 FXN cntr 28.1 | FXN GAA850 conf 10.2
CC(=O)c1sc(NC(=O)c2ccc(F)c(S(=O)(=O)N3CCOCC3)c2)nc1C	none
CC(=O)Nc1ccc(NC(=O)c2ccc([N+](=O)[O-])cc2Cl)cc1	none
COc1cc(OC)cc(-c2cc3cc(F)ccc3cn2)c1	GAA850 FXN act 8.0 | GAA30 FXN cntr 95.3 | FXN GAA850 conf 36.3
COc1ccc2oc(C(=O)Nc3nc(C)cs3)c(C)c2c1	none
COc1cc2c(cc1NC(=O)C1CCCO1)oc1ccccc12 (stereo not drawn)	GAA850 FXN act 8.6 | GAA30 FXN cntr 108.9 | FXN GAA850 conf 30.5
CN(C)c1nc(OCCNC(=O)COc2ccc(Cl)cc2Cl)nc(N(C)C)n1	GAA850 FXN act 8.3 | GAA30 FXN cntr inactive | FXN GAA850 conf inactive
CC1(CNC(=O)C(=O)NCC2(C)CO2)CO1 (stereo not drawn)	none (no result: AHR activator)
CCN1C(=O)[C@H]2[C@@H](c3ccc(C)cc3)N3C(=O)N(c4cccc(Cl)c4)C(=O)[C@@]3(CC)[C@H]2C1=O	GAA850 FXN act 8.2 | GAA30 FXN cntr inactive | FXN GAA850 conf 7.9
N/C(=N\N=C\c1ccc(O)cc1)c1nonc1N	none
O=C(O)CN1C(=O)/C(=C\c2ccccc2OCc2ccc(F)cc2)SC1=S	none
CC(NC(=O)c1ccc2nc(Cc3cccc(Cl)c3)oc2c1)c1ccncn1 (stereo not drawn)	none (no result: AHR activator)
CCN(C(=O)COC(=O)c1ccc2ccccc2n1)c1c(N)n(Cc2ccccc2)c(=O)[nH]c1=O	none (no result: AHR activator)
CN(C)S(=O)(=O)n1cc(/C=C(\NC(=O)c2ccccc2Cl)C(=O)N2CCCC2)c2ccccc21	GAA850 FXN act 8.8 | GAA30 FXN cntr inactive | FXN GAA850 conf 11
c1cncc(-c2csc(-c3cccnc3)n2)c1	none
CCOC(=O)Nc1ccc2c(c1)C(=NNC(=S)NC)c1ccccc1-2	GAA850 FXN act 14 (no result: AHR activator) | GAA30 FXN cntr 48 | FXN GAA850 conf 20
CC1Sc2ccc(C(=O)N(CCc3ccccc3)Cc3ccccc3)cc2NC1=O (stereo not drawn)	none (no result: AHR activator)
CN1C(=O)C(N=Nc2ccc([N+](=O)[O-])cc2)SC1=S (stereo not drawn)	none (no result: AHR activator)
COCc1cc(C)nc(SCC(=O)c2ccc(O)c(O)c2)c1C#N	GAA850 FXN act 10 | GAA30 FXN cntr 40 | FXN GAA850 conf 18
CC[C@@]12C(=O)N(c3ccc(C)cc3)C(=O)N1[C@H](c1ccc(OC)cc1)[C@@H]1C(=O)N(C(C)(C)C)C(=O)[C@@H]12	GAA850 FXN act 11.5 | GAA30 FXN cntr 32.7 | FXN GAA850 conf 13.1
Cc1ccc(C)c(C(=O)Nc2c(C(N)=O)oc3ccccc23)c1	none
Cc1ccc(Cl)cc1N1CCN(C(=O)c2ccc3c(c2)CCN3S(C)(=O)=O)CC1	none
CSc1ncc(Cl)c(C(=O)Nc2cccc3ccccc23)n1	none
Cc1nonc1C(=O)N/N=C/c1ccc(O)c(O)c1	GAA850 FXN act 9.4 | GAA30 FXN cntr 29.6 | FXN GAA850 conf 8.4
O=C(COc1ccc(Cl)cc1[N+](=O)[O-])NC1CCCCC1	GAA850 FXN act 8.1 | GAA30 FXN cntr 85.1 | FXN GAA850 conf 28.6
CC[C@@]12C(=O)N(c3ccccc3)C(=O)N1[C@H](c1ccc(OC)cc1)[C@@H]1C(=O)N(C(C)(C)C)C(=O)[C@@H]12	GAA850 FXN act 11.3 | GAA30 FXN cntr 34.9 | FXN GAA850 conf 14.1
CN(C)c1ccc2c(=O)cc[nH]c2c1	none (no result: GAA850 FXN act, MC4R barr agon, MC4R antag cAMP, AHR activator)
Cc1ccccc1OCC(=O)Nc1ccc2[nH]ncc2c1	none
CCOc1ccc2nc(C)cc(Nc3cccc([N+](=O)[O-])c3)c2c1	GAA850 FXN act 7.7 | GAA30 FXN cntr 26 | FXN GAA850 conf 20

Screening data from PubChem.
